The source made the active and inactive calls. The calls are words filed in the database; no cut-off is given here.

The subject of data set [1] is Rattus norvegicus. Put plainly: Acute toxicity in Sprague-Dawley rat assessed as motor impairment at 100 mg/kg, ip after 1 hr. It counts as organism-based. Also noted: dose 100 mg/kg, route intraperitoneal. The following applies: in vivo. Summed up: (§1)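 Male albino Sprague Dawley rats, two per dose, given test compound i.p. as a suspension in 0.5% methyl cellulose. Behaviour was closely observed and recorded over 4 h to detect acute motor impairment. Values are scored as animals toxic over animals tested at each time point.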

Data set [2] deals with Rattus norvegicus. Put plainly: Acute toxicity in Sprague-Dawley rat assessed as motor impairment at 600 mg/kg, ip after 1 hr. It counts as organism-based. Also noted: dose 600 mg/kg, route intraperitoneal. The following applies: in vivo. A digest of the protocol:
as §1

Data set [3] is described as follows: Octanol-phosphate buffer partition coefficient, log P of the compound at 5 mg, after 24 hrs by UV spectroscopic analysis. Format: physicochemical. A digest of the protocol: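 5 mg compound added to 10 mL octanol plus 10 mL phosphate buffer in stoppered tube, mechanically shaken 24 h at room temperature, then left in separating funnel 6 h to equilibrate.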

Data set [4] relates to Rattus norvegicus. Briefly: Toxicity in Sprague-Dawley rat assessed as change in body weight at 600 mg/kg, ip measured after 24 hrs of clonus of one of the fore limbs seizure stage in non-protected rat. It counts as organism-based. Also noted: dose 600 mg/kg, route intraperitoneal. The following applies: in vivo. Summed up: (§2)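 Male Sprague Dawley rats (150–180 g) dosed i.p. then challenged with pilocarpine; body weight change measured 24 h after first Stage III seizure, split by protected and non-protected rats, given ± S.E.M.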

The test system of data set [5] is Mus musculus. Put plainly: Neurotoxicity in albino CF-1 mouse assessed as motor impairment at 300 mg/kg, ip after 0.5 hrs by rotarod test. It counts as toxicity, organism-based. Also noted: dose 300 mg/kg, route intraperitoneal. The conditions noted are these: in vivo. Summed up: (§3)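 Minimal motor impairment in male CF-1 mice by rotorod after i.p. dosing; toxic if animal falls off rotating rod 3 times within 1 min. Screen doses 30, 100, 300 mg/kg; quantitative TD50 (95% confidence interval) determined at time of peak effect.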
On the technique in general: In the rotarod test animals must keep their balance on a rotating rod.

Data set [6] deals with Rattus norvegicus. Put plainly: Acute toxicity in Sprague-Dawley rat assessed as motor impairment at 300 mg/kg, ip after 1 hr. Further details: dose 300 mg/kg, route intraperitoneal. The conditions noted are these: in vivo. Format: organism-based. Summed up: as §1
Data set [7] deals with Rattus norvegicus. Put plainly: Acute toxicity in Sprague-Dawley rat assessed as motor impairment at 300 mg/kg, ip after 0.25 hrs. It counts as organism-based. Also noted: dose 300 mg/kg, route intraperitoneal. The following applies: in vivo. Summed up:
as §1

In data set [8] the test system is Rattus norvegicus. Put plainly: Acute toxicity in Sprague-Dawley rat assessed as motor impairment at 100 mg/kg, ip after 0.25 hrs. Format: organism-based. Also noted: dose 100 mg/kg, route intraperitoneal. The conditions noted are these: in vivo. Summed up: as §1
The subject of data set [9] is Rattus norvegicus. Put plainly: Acute toxicity in Sprague-Dawley rat assessed as motor impairment at 600 mg/kg, ip after 2 hrs. Further details: dose 600 mg/kg, route intraperitoneal. The conditions noted are these: in vivo. Format: organism-based. Summed up: as §1
The subject of data set [10] is Rattus norvegicus. Briefly: Acute toxicity in Sprague-Dawley rat assessed as motor impairment at 100 mg/kg, ip after 4 hrs. It counts as organism-based. Further details: dose 100 mg/kg, route intraperitoneal. The following applies: in vivo. A digest of the protocol:
as §1

Data set [11] has as its system Rattus norvegicus. Put plainly: Acute toxicity in Sprague-Dawley rat assessed as motor impairment at 300 mg/kg, ip after 4 hrs. Format: organism-based. Further details: dose 300 mg/kg, route intraperitoneal. The conditions noted are these: in vivo. Summed up:
as §1

Data set [12] deals with Rattus norvegicus. Briefly: Acute toxicity in Sprague-Dawley rat assessed as motor impairment at 300 mg/kg, ip after 2 hrs. Format: organism-based. Further details: dose 300 mg/kg, route intraperitoneal. The following applies: in vivo. A digest of the protocol:
as §1

Data set [13] concerns Mus musculus. Briefly: Neurotoxicity in albino CF-1 mouse assessed as motor impairment at 300 mg/kg, ip after 4 hrs by rotarod test. Format: toxicity, organism-based. Further details: dose 300 mg/kg, route intraperitoneal. The conditions noted are these: in vivo. A digest of the protocol:
as §3

The test system of data set [14] is Rattus norvegicus. Briefly: Acute toxicity in Sprague-Dawley rat assessed as motor impairment at 100 mg/kg, ip after 2 hrs. It counts as organism-based. Also noted: dose 100 mg/kg, route intraperitoneal. The conditions noted are these: in vivo. A digest of the protocol: as §1
In data set [15] the test system is Rattus norvegicus. Briefly: Acute toxicity in Sprague-Dawley rat assessed as motor impairment at 600 mg/kg, ip after 0.25 hrs. Format: organism-based. Further details: dose 600 mg/kg, route intraperitoneal. The conditions noted are these: in vivo. A digest of the protocol: as §1
In data set [16] the test system is Rattus norvegicus. Put plainly: Acute toxicity in Sprague-Dawley rat assessed as motor impairment at 600 mg/kg, ip after 4 hrs. It counts as organism-based. Further details: dose 600 mg/kg, route intraperitoneal. The following applies: in vivo. A digest of the protocol:
as §1

Data set [17] deals with Rattus norvegicus. Briefly: Acute toxicity in Sprague-Dawley rat assessed as motor impairment at 300 mg/kg, ip after 0.5 hrs. It counts as organism-based. Further details: dose 300 mg/kg, route intraperitoneal. The conditions noted are these: in vivo. Summed up: as §1
Data set [18] deals with Rattus norvegicus. Put plainly: Acute toxicity in Sprague-Dawley rat assessed as motor impairment at 100 mg/kg, ip after 0.5 hrs. Format: organism-based. Also noted: dose 100 mg/kg, route intraperitoneal. The following applies: in vivo. Summed up: as §1
Data set [19] deals with Rattus norvegicus. Put plainly: Acute toxicity in Sprague-Dawley rat assessed as motor impairment at 600 mg/kg, ip after 0.5 hrs. Further details: dose 600 mg/kg, route intraperitoneal. It counts as organism-based. The following applies: in vivo. Summed up:
as §1

Data set [20] has as its system Rattus norvegicus. Briefly: Toxicity in Sprague-Dawley rat assessed as change in body weight at 600 mg/kg, ip measured after 24 hrs of clonus of one of the fore limbs seizure stage in protected rat. Format: organism-based. Further details: dose 600 mg/kg, route intraperitoneal. The following applies: in vivo. A digest of the protocol: as §2
For data set [21], the system named is Mus musculus. Put plainly: Anticonvulsant activity in albino CF-1 mouse assessed as protection against subcutaneous metrazol-induced seizures at 300 mg/kg, ip after 0.5 hrs. Format: functional, organism-based. Also noted: dose 300 mg/kg. Summed up: (§4)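 Male CF-1 mice, i.p. at 30, 100, 300 mg/kg in 0.5% methyl cellulose; metrazol dose convulsing 97% of animals injected s.c. in midline neck fold, mice isolated and watched 30 min; protected if no 3–5 s clonic spasm episode of limbs, jaws or vibrissae.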

The subject of data set [22] is Mus musculus. Put plainly: Neurotoxicity in ip dosed albino CF-1 mouse assessed as dose required to cause motor impairment after 4 hrs by rotarod test. It counts as toxicity, organism-based. The following applies: in vivo. Summed up:
as §3

For data set [23], the system named is Mus musculus. Briefly: Anticonvulsant activity in ip dosed albino CF-1 mouse assessed as dose required to protect against maximal electroshock-induced seizures after 2 hrs. It counts as functional. A digest of the protocol: (§5)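 Male CF-1 mice (18–25 g), i.p. in 0.5% methyl cellulose at 30, 100 and 300 mg/kg; MES: 60 Hz, 50 mA, 0.2 s through tetracaine-primed corneal electrodes; protection = abolished hind limb tonic extension. Value given as minimum dose active in half or more of mice.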

Data set [24] relates to Mus musculus. Put plainly: Anticonvulsant activity in ip dosed albino CF-1 mouse assessed as dose required to protect against maximal electroshock-induced seizures after 4 hrs. It counts as functional. A digest of the protocol: as §5
Background: In the maximal electroshock model the usual endpoint is tonic extension of the hind limbs.

The subject of data set [25] is Mus musculus. Put plainly: Neurotoxicity in ip dosed albino CF-1 mouse assessed as dose required to cause motor impairment after 0.5 hrs by rotarod test. It counts as toxicity, organism-based. The conditions noted are these: in vivo. A digest of the protocol: as §3
Data set [26] concerns Mus musculus. Briefly: Anticonvulsant activity in ip dosed albino CF-1 mouse assessed as dose required to protect against maximal electroshock-induced seizures after 0.5 hrs. It counts as functional. A digest of the protocol: as §5
Data set [27] deals with Mus musculus. Briefly: Anticonvulsant activity in albino CF-1 mouse assessed as protection against subcutaneous metrazol-induced seizures at 300 mg/kg, ip after 4 hrs. It counts as functional, organism-based. Further details: dose 300 mg/kg. A digest of the protocol: as §4

In general, logP refers to the decadic logarithm of the partition coefficient of the neutral form, usually between octanol and water. Lower therefore signals lower lipophilicity. On to `O=C1Nc2ccccc2/C1=N/NC(=O)c1ccncc1`, for which the Activity entry is reported as “Non-toxic” in data set [1]; “Non-toxic” in data set [2]; 20 g in [4]; “Non-toxic” in data set [5]; “Non-toxic” in data set [6]; “Non-toxic” in data set [7]. Further, the Activity result in data set [8], in data set [9], in data set [10], in [11], in data set [12] and in [13] was “Non-toxic” throughout. Besides, the Activity entry in [14], in [15], in data set [16], in data set [17], in data set [18] and in data set [19] was “Non-toxic” each time. Moreover, the Activity entry in [20] was “Non-toxic”. In data set [3], the logP at 24 h stood at 1.12.
`O=C1NC(=O)C(c2ccccc2)(c2ccccc2)N1` [PHENYTOIN]: the result in [21] and in data set [27] was inactive. Moreover, the Activity in [22] worked out at 100 mg/kg; in data set [23] it was 30 mg/kg; in data set [24], 30 mg/kg; in data set [25], 100 mg/kg; in data set [26] it was 30 mg/kg.

The values are drawn from ChEMBL document CHEMBL1667749, “Design & synthesis of N'-[substituted] pyridine-4-carbohydrazides as potential anticonvulsant agents” (Eur J Med Chem, 2011).
